Results published in article PMC8837702 (Archives of toxicology, 2021).
Like-named read-outs stand apart in the source and are kept apart here.

Assays:
NAT1 [1] = conditions: cited from earlier work; for IC50: read-out: IC50 NAT1
NAT1 [2] = biological target: T1, NAT1 (Homo sapiens, UniProt P18440); assay: Recombinant human NAT1; assay type: biochemical; conditions: for fold lower IC50 for NAT1 versus NAT2 / IC50 NAT2/IC50 NAT1: PABA (NAT1) vs SMZ (NAT2); for IC50 NAT2/IC50 NAT1: ratio; for fold less potent than compound 10 towards recombinant human NAT1: in vitro IC50 comparison
T1 sequence (P18440 1-290): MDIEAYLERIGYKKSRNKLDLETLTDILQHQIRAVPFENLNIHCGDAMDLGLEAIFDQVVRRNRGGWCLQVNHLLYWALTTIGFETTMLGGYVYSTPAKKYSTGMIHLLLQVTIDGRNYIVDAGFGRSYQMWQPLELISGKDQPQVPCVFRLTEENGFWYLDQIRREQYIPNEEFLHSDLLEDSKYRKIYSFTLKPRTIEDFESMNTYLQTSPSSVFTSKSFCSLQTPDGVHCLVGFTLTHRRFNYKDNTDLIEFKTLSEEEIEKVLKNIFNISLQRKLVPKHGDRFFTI
Summary of the method: (§1)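 Lysates of S. pombe stably expressing recombinant human NAT1 (10 μM PABA) or NAT2 (10 μM SMZ) were run with 100 μM acetyl-CoA over a test-compound concentration series. Substrate and N-acetylated product were separated and measured by HPLC. IC50 came from nonlinear regression, reported as mean ± SEM (n=3).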

NAT1 [3] = biological target: T1, NAT1; assay type: biochemical; conditions: ABP as substrate
Summary of the method: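 Recombinant human NAT1 or NAT2 expressed in Schizosaccharomyces pombe, assayed in yeast lysate with 10 μM ABP, 100 μM acetyl-CoA and test compound at 0–200 μM. Substrate and N-acetylated product were separated and quantified by HPLC. The value is the mean ± SD of 3 experiments, with IC50 for each isozyme from nonlinear regression.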

[4] = biological target: T2, human NAT1 expressed in CHO cells (Homo sapiens, UniProt P18440); assay: N-acetylation in situ in UV5 CHO cells expressing human NAT1 and CYP1A1; assay type: cell-based
T2 sequence (P18440 1-290): T1 sequence (P18440 1-290)
Summary of the method: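 UV5 CHO cells (nucleotide excision repair-deficient, XPD mutant) stably transfected with human CYP1A1 and NAT1*4 were plated 24 hr beforehand. Medium was then replaced with α-MEM containing 10 μM PABA or ABP plus test compound. After 2 hr, medium was sampled and N-acetylation quantified by HPLC. Mean ± SD of 3 experiments; IC50 by nonlinear regression.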

NAT1 [5] = biological target: T1, NAT1; assay: PABA N-acetylation in situ in cryopreserved human hepatocytes; assay type: cell-based
Summary of the method: (§2)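 Cultured cryopreserved human hepatocytes from five donors, all of intermediate NAT2 acetylator genotype, were incubated for 24 hr with 50 μM PABA or SMZ plus varying test-compound concentrations. Parent substrates and N-acetylated metabolites were separated and quantified by HPLC. Each point is the mean ± SEM over the 5 samples.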

NAT2 = assay: SMZ N-acetylation in situ in cryopreserved human hepatocytes; assay type: cell-based; conditions: 50 μM SMZ, 24 hr, concentrations up to 200 μM
Summary of the method: as §2

[6] = tested on: endogenous NAT1 in MDA-MB-231 cells; assay: N-acetylation capacity in MDA-MB-231 cells; assay type: cell-based, human; conditions: 10 μM ABP or PABA, 4 hr
Summary of the method: (§3)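 Cells grown in DMEM with 10% FBS, penicillin and streptomycin at 37°C, 5% CO2, were taken to confluence. They were then exposed for 4 hr at 37°C to medium with 10 μM ABP or PABA and test compound. Collected medium was acidified with 1/10 volume 1 M acetic acid and spun at 13,000 g for 10 min. The supernatant was analysed by HPLC for N-acetyl products; n=3, mean ± SEM.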

[7] = tested on: endogenous NAT1 in MCF-7 cells; assay: N-acetylation capacity in MCF-7 cells; assay type: cell-based, human; conditions: 10 μM ABP or PABA, 4 hr
Summary of the method: as §3

human NAT1 = assay: Reversibility of NAT1 inhibition in primary hepatocytes; assay type: cell-based; conditions: 100 or 200 μM for 1 hr, removed, then 10 μM PABA for 5 hr
MDA-MB-231 cells [8] = assay: AlamarBlue cell viability and proliferation, MDA-MB-231; assay type: cell-based, human
Summary of the method: (§4)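 Cells were seeded in 96-well plates and left 24 hr. They were then treated with test compound (0–250 μM) in their own medium for up to 144 hr: MEBM with supplements for MCF-10A, DMEM with 10% FBS for MDA-MB-231. AlamarBlue (1/10 culture volume) was added 1 hr before each time point at 37°C, then fluorescence read (ex 570, em 580 nm). Mean ± SEM (n=4).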

MCF-10A cells = assay: AlamarBlue cell viability and proliferation, MCF-10A; assay type: cell-based, human
Summary of the method: as §4

MDA-MB-231 cells [9] = assay: CytoSelect cell invasion assay, MDA-MB-231; assay type: cell-based, human; conditions: 24 hr, 0, 31.25, 62.5, 125 μM
Summary of the method: (§5)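 CytoSelect 24-well colorimetric invasion assay: 300,000 cells were seeded and allowed to invade toward medium containing 10% FBS for 24 hr with test compound present. Invasion was expressed as a percentage of the DMSO vehicle control. Mean ± SEM (n=3).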

MCF-7 cells = assay: CytoSelect cell invasion assay, MCF-7; assay type: cell-based, human; conditions: 24 hr, 0, 31.25, 62.5, 125 μM
Summary of the method: as §5

recombinant human NAT2 = biological target: T3, recombinant human NAT2 (Homo sapiens, UniProt P11245); assay: Recombinant human NAT2; assay type: biochemical; conditions: for inhibition of human NAT2: at concentrations up to 2 mM
T3 sequence (P11245 1-290): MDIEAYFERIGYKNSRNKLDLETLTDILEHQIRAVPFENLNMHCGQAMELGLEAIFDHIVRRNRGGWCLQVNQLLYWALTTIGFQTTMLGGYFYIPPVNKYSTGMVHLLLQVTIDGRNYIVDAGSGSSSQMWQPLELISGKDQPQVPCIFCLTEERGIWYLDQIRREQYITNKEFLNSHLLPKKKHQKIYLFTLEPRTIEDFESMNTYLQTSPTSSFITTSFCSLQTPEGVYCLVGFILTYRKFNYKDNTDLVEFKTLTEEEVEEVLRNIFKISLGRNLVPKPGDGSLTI
Summary of the method: as §1

[10] = read-out: IC50 for NAT1, in vitro, recombinant in yeast, 10 μM PABA, 100 μM AcCoA, Mean ± SEM (n=3)

## O=C1NC(=S)S/C1=C\c1ccccc1O [(Z)-5-(2-hydroxybenzylidene)-2-thioxothiazolidin-4-one]
NAT1 [1]
  IC50: 101 µM

## 9,10-dihydro-9,10-dioxo-1,2-anthracenediyl diethyl ester [Compound 10]
NAT1 [2]; in vitro
  fold lower IC50 for NAT1 versus NAT2: over 100 fold
NAT1 [2]
  IC50 NAT2/IC50 NAT1: 110
NAT1 [2]; [10]
  IC50: 0.75 ± 0.2 µM
NAT1 [3]
  fold lower IC50 for NAT1 versus NAT2, ABP N-acetylation: over 50 fold
[4]; read-out: in situ IC50, ABP N-acetylation in CHO cells, ABP as substrate
  IC50: 81.6 ± 4.4 µM
[4]; read-out: in situ IC50, PABA N-acetylation in CHO cells, PABA as substrate
  IC50: 118 ± 5 µM
NAT1 [5]; read-out: IC50, PABA N-acetylation in cryopreserved human hepatocytes, 50 μM PABA, 24 hr, 5 hepatocyte samples of intermediate NAT2 acetylator genotype
  IC50: 158 ± 22 µM
NAT2
  inhibition of SMZ N-acetylation in cryopreserved human hepatocytes: no inhibition
[6]
  N-acetylation of PABA and ABP in MDA-MB-231: inhibited
[7]
  N-acetylation of PABA and ABP in MCF-7: inhibited
Human NAT1
  reversibility of inhibition of PABA N-acetylation: reversible
MDA-MB-231 cells [8]; 4-48 hr, 0-250 μM
  cell viability, MDA-MB-231: did not decrease cell viability
MDA-MB-231 cells [8]; 72 and 144 hr
  cell proliferation, MDA-MB-231: dose-dependent decrease
MDA-MB-231 cells [8]; read-out: IC50 for cell proliferation, MDA-MB-231, 72 hr
  IC50: 32 µM
MCF-10A cells; non-tumorigenic cell line, later time points
  cell proliferation, MCF-10A: a decrease in cell proliferation was observed
MCF-10A cells; read-out: IC50 for cell proliferation, MCF-10A, 72 hr
  IC50: 113 µM
MDA-MB-231 cells [9]
  cell invasion/migration, MDA-MB-231: dose-dependent inhibition
MCF-7 cells
  cell invasion/migration, MCF-7: dose-dependent inhibition

## O=C1c2ccccc2C(=O)c2c1ccc(O)c2O [Analog 3 (Alizarin), 1,2-dihydroxyanthraquinone]
NAT1 [2]
  IC50: 0.886 ± 0.0895 µM
  IC50 NAT2/IC50 NAT1: 113
NAT1 [2]; in vitro
  fold lower IC50 for NAT1 versus NAT2: over 100 fold
Recombinant human NAT2
  IC50: 98.6 ± 9.4 µM
NAT1 [5]
  IC50: 70 ± 1.4 µM

## 1-(9,10-dihydro-8-hydroxy-9,10-dioxo-1-anthracenyl)4-ethyl ester [Analog 1]
NAT1 [2]
  fold less potent than compound 10 towards recombinant human NAT1: over 100 fold
  IC50 NAT2/IC50 NAT1: >11.7
NAT1 [2]; [10]
  IC50: 171 ± 4.7 µM
Recombinant human NAT2
  inhibition of human NAT2: No inhibition

## 9,10-dihydro-9,10-dioxo-1,8-anthracenediyl diethyl ester [Analog 2]
NAT1 [2]
  fold less potent than compound 10 towards recombinant human NAT1: over 100 fold
  IC50 NAT2/IC50 NAT1: >21.3
NAT1 [2]; [10]
  IC50: 94 ± 6.8 µM
Recombinant human NAT2
  inhibition of human NAT2: No inhibition

## O=C1NC(=S)S/C1=C/c1cc(I)c(O)c(I)c1 [(5E)-[5-(4-hydroxy-3,5-diiodobenzylidene)-2-thioxo-1,3-thiazolidin-4-one]
NAT1 [1]
  fold more selective for NAT1 than NAT2: 25 fold
  IC50: 0.732 µM
